Results: ChEMBL document CHEMBL1157725 (Bioorg Med Chem, 2010)
Calls of active or inactive are those of the source. The calls are words filed in the database; no cut-off is given here.

What was measured:
SR = test: Growth inhibition of human SR cells after 48 hrs by SRB assay; format: functional
Outline: (§1)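 NCI human tumor cell line panel. Cells exposed for 48 h to five concentrations in a 10-fold serial dilution. Growth inhibition read as total cell protein by sulforhodamine B staining. GI50 calculated from log dose–response curves.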

[1] = Growth inhibition of human […] cells after 48 hrs by SRB assay; format: functional
HCT-15 = test: Growth inhibition of human HCT15 cells after 48 hrs by SRB assay; format: functional; details: HCT-15, 48 h
MCF7 [2] = test: Cell cycle arrest in human MCF7 cells by accumulation at G2/M phase at 0.1 uM after 48 hrs by flow cytometry (Rvb=5.9%); format: functional
PC-3 = test: Growth inhibition of human PC3 cells after 48 hrs by SRB assay; format: functional; details: PC-3, 48 h
Outline: (§2)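 This is the NCI cell-line panel. Cells are exposed for 48 h to five concentrations in 10-fold serial dilution. Growth is read by the SRB protein assay, and GI₅₀ is calculated from log dose–response curves.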

NCI-H226 = test: Growth inhibition of human NCI-H226 cells after 48 hrs by SRB assay; format: functional; details: NCI-H226, 48 h
[3] = Growth inhibition of human Hs 578T cells after 48 hrs by SRB assay; format: functional; outline: as §2
HOP-92 = test: Growth inhibition of human HOP92 cells after 48 hrs by SRB assay; format: functional; details: HOP-92, 48 h
K562 = test: Growth inhibition of human K562 cells after 48 hrs by SRB assay; format: functional; details: K562, 48 h
IGROV-1 = test: Growth inhibition of human IGROV1 cells after 48 hrs by SRB assay; format: functional; details: IGROV-1, 48 h; outline: as §2
MDA-MB-231 = test: Growth inhibition of human MDA-MB-231 cells after 48 hrs by SRB assay; format: functional; details: MDA-MB-231, 48 h; outline: as §2
BT-549 = test: Growth inhibition of human BT549 cells after 48 hrs by SRB assay; format: functional; details: BT-549, 48 h; outline: as §2
MCF7 [4] = test: Cell cycle arrest in human MCF7 cells by accumulation at G2/M phase at 1 uM after 48 hrs by flow cytometry (Rvb=5.9%); format: functional
A10 = test: Inhibition of tubulin in rat A10 cells assessed as thinning of microtubule network at 20 uM after 18 hrs by fluorescence microscopy; format: cell-based
Outline: (§3)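 A-10 cells plated on glass coverslips and treated with compound at varying concentrations for 18 h. After fixation, microtubules immunostained with a β-tubulin antibody (indirect immunofluorescence) and nuclei stained with DAPI. Read by fluorescence microscopy. Percentage of cellular microtubule loss estimated visually across the concentration range.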

NCI-H23 = test: Growth inhibition of human NCI-H23 cells after 48 hrs by SRB assay; format: functional; details: NCI-H23, 48 h
MDA-MB-435 = test: Growth inhibition of human MDA-MB-435 cells after 48 hrs by SRB assay; format: functional; details: MDA-MB-435, 48 h; outline: as §2
SK-OV-3 = test: Growth inhibition of human SKOV3 cells after 48 hrs by SRB assay; format: functional; details: SK-OV-3, 48 h; outline: as §1
OVCAR-4 = test: Growth inhibition of human OVCAR4 cells after 48 hrs by SRB assay; format: functional; details: OVCAR-4, 48 h; outline: as §2
U-251 = test: Growth inhibition of human U251 cells after 48 hrs by SRB assay; format: functional; details: U-251, 48 h; outline: as §1
M14 = test: Growth inhibition of human M14 cells after 48 hrs by SRB assay; format: functional; details: M14, 48 h; outline: as §2
CCRF-CEM = test: Growth inhibition of human CCRF-CEM cells after 48 hrs by SRB assay; format: functional
KM12 = test: Growth inhibition of human KM12 cells after 48 hrs by SRB assay; format: functional; details: KM12, 48 h
SNB-19 = test: Growth inhibition of human SNB19 cells after 48 hrs by SRB assay; format: functional; details: SNB-19, 48 h; outline: as §1
[5] = Inhibition of tubulin in rat A10 cells assessed as induction of cellular microtubule disassembly after 18 hrs by indirect immunofluorescence technique; format: cell-based; details: A10, 18 h; outline: as §3
SF-539 = test: Growth inhibition of human SF539 cells after 48 hrs by SRB assay; format: functional; details: SF-539, 48 h; outline: as §1
Aorta = test: Antiangiogenic activity in rat aortic rings assessed inhibition of sprouts formation at 5 uM after 6 days by aortic ring assay; format: functional, tissue-based
SW-620 = test: Growth inhibition of human SW620 cells after 48 hrs by SRB assay; format: functional; details: SW-620, 48 h; outline: as §1
COLO 205 = test: Growth inhibition of human COLO205 cells after 48 hrs by SRB assay; format: functional; details: COLO 205, 48 h
EKVX = test: Growth inhibition of human EKVX cells after 48 hrs by SRB assay; format: functional
Malme-3M = test: Growth inhibition of human MALME-3M cells after 48 hrs by SRB assay; format: functional; outline: as §2
HCT-116 = test: Growth inhibition of human HCT116 cells after 48 hrs by SRB assay; format: functional; details: HCT-116, 48 h
CAKI-1 = test: Growth inhibition of human Caki1 cells after 48 hrs by SRB assay; format: functional; details: CAKI-1, 48 h; outline: as §2
RXF 393 = test: Growth inhibition of human RXF393 cells after 48 hrs by SRB assay; format: functional; details: RXF 393, 48 h; outline: as §2

COc1ccc(/C=C/C(=O)c2cc(OC)c(OC)c(OC)c2)cc1B(O)O
GI50 (SR): 2180 nM
GI50 [1]: 1120 nM
GI50 (HCT-15): < 10 nM
Activity (MCF7 [2]): 6.4%
GI50 (PC-3): 250 nM
GI50 (NCI-H226): 4140 nM
GI50 [3]: 46 nM
GI50 (HOP-92): 380 nM
GI50 (K562): 3460 nM
GI50 (IGROV-1): 88 nM
GI50 (MDA-MB-231): 110 nM
GI50 (BT-549): 21 nM
Activity (MCF7 [4]): 7.1%
Activity (A10): Active
GI50 (NCI-H23): 140 nM
GI50 (MDA-MB-435): 1950 nM
GI50 (SK-OV-3): < 10 nM
GI50 (OVCAR-4): 2060 nM
GI50 (U-251): 25 nM
GI50 (M14): 1190 nM
GI50 (CCRF-CEM): 2390 nM
GI50 (KM12): 15400 nM
GI50 (SNB-19): < 10 nM
EC50 [5]: 16500 nM
GI50 (SF-539): 35 nM
inhibition (Aorta): Active
GI50 (SW-620): 37 nM
GI50 (COLO 205): 2200 nM
GI50 (EKVX): 1310 nM
GI50 (Malme-3M): 5490 nM
GI50 (HCT-116): 370 nM
GI50 (CAKI-1): 6390 nM
GI50 (RXF 393): 390 nM
